Results reported in ChEMBL document CHEMBL1122942, “Conformationally defined adrenergic agents. 1. Design and synthesis of novel alpha 2 selective adrenergic agents: electrostatic repulsion based conformational prototypes” (J Med Chem, 1985).

How the values were obtained:
[1] = target: T1, Adrenergic receptor alpha-2 (Rattus norvegicus, UniProt P22086+P19328+P22909); assay: Binding affinity towards alpha-2 adrenergic receptor in rat using [3H]rauwolscine as radioligand
T1 sequence (P22086 whole entry): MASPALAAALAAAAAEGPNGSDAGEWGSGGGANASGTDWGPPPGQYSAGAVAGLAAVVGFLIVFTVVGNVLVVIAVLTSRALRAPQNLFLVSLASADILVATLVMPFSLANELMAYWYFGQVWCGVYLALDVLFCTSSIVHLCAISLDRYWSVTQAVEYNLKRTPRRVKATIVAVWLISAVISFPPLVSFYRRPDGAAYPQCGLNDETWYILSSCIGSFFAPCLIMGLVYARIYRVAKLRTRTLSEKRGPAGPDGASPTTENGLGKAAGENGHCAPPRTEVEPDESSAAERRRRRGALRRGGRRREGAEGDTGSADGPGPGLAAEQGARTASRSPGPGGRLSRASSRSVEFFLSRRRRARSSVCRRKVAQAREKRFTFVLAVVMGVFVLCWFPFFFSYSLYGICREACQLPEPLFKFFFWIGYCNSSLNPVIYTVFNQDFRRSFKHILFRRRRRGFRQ
T1 sequence (P19328 whole entry): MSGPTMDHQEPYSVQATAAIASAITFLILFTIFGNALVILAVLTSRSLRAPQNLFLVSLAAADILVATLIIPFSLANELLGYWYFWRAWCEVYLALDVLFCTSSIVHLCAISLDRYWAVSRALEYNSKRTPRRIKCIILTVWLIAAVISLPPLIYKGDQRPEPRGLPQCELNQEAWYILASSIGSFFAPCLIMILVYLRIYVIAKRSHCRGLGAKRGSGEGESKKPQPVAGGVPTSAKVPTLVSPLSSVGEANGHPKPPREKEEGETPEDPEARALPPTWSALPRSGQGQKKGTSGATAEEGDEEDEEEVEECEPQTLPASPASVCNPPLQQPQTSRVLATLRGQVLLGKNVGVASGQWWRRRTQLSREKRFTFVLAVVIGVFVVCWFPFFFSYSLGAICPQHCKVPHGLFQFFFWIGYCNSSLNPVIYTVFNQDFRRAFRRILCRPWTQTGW
T1 sequence (P22909 whole entry): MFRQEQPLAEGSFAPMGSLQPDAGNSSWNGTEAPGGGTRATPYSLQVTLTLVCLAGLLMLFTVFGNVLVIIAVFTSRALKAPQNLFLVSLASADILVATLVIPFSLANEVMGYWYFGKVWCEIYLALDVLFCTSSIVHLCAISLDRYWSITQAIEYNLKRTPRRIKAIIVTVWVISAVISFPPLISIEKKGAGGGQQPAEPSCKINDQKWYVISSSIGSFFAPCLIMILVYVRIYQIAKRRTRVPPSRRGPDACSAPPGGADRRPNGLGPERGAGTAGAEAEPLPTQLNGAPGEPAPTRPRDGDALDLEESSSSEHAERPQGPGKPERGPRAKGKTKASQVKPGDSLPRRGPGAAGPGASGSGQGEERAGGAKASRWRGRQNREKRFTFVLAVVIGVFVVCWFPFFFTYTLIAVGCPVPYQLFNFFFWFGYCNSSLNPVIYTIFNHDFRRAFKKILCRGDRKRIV
Summary of the method: (§1)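 Male Sprague-Dawley rat cerebral cortex membranes (50-150 µg/mL protein) in 50 mM Tris-HCl pH 7.7 with [3H]rauwolscine. Incubated 2 h at 4 °C; phentolamine 10^-5 M defined nonspecific binding. At least four concentrations from 10^-10 to 10^-3 M, each in duplicate. Bound ligand was filtered and counted by scintillation.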

[2] = target: T2, Adrenergic receptor alpha-1 (Rattus norvegicus, UniProt P15823+P23944+P43140); assay: Binding affinity against alpha-1 adrenergic receptor in rat using [3H]prazosin as radioligand
T2 sequence (P15823 whole entry): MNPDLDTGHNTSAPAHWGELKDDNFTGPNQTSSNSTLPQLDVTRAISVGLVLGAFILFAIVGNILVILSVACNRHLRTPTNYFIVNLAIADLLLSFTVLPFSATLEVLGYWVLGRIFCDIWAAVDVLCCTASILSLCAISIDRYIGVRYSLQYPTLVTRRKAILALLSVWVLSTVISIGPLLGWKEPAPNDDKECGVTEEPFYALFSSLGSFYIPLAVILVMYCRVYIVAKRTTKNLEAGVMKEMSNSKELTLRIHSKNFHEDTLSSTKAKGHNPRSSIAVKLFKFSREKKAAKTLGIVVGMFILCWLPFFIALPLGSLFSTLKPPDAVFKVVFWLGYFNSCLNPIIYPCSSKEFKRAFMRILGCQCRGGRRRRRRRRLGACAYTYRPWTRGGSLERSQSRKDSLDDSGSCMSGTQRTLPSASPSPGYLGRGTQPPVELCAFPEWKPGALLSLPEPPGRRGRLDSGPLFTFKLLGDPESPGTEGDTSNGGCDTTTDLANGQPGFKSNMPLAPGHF
T2 sequence (P23944 whole entry): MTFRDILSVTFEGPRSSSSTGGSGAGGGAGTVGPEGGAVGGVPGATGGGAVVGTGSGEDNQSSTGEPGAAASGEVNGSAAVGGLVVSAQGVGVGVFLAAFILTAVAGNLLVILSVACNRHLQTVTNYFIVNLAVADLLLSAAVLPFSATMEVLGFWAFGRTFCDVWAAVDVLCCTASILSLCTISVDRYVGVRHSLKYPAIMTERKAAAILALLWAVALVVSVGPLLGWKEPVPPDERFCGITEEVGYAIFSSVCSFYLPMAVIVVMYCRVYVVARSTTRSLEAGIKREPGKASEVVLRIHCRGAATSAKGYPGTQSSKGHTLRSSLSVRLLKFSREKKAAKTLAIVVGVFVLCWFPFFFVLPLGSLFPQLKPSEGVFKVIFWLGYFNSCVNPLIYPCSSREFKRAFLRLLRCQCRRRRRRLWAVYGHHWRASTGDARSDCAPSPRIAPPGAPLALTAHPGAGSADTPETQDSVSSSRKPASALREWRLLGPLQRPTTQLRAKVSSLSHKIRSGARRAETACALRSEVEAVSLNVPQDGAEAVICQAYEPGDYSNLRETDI
T2 sequence (P43140 whole entry): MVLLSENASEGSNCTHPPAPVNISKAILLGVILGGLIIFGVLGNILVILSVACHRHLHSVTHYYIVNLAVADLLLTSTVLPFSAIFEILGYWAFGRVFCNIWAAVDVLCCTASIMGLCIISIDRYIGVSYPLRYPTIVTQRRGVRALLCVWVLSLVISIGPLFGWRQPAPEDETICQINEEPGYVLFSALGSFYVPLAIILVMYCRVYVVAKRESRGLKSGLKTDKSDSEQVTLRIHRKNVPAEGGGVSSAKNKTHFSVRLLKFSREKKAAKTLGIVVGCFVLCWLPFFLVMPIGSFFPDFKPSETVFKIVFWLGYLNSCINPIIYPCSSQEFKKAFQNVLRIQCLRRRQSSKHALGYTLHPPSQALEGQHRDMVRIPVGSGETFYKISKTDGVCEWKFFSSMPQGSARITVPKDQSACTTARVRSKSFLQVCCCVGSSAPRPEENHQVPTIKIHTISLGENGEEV
Summary of the method: as §1, with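 “liver” for “cerebral cortex”, “[3H]prazosin.” for “[3H]rauwolscine.”, “50 min” for “2 h”, “25” for “4”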

[3] = target: Adrenergic receptor alpha (Rattus norvegicus) (UniProt P15823+P23944+P43140+P22086+P19328+P22909); assay: Relative affinities for Alpha1 and alpha-2 adrenergic receptors in rat

| SMILES | Ki [1] | Ki [2] | Ratio [3] |
| --- | --- | --- | --- |
| CCCN(CCC)CC1CCCc2c1ccc(O)c2O (configuration not stated) | 0.18 µM | 7.9 µM |  |
| NCC1CCCc2cc(O)c(O)cc21 (configuration not stated) | 5.1 µM | 15 µM |  |
| NCC1CCCc2c1ccc(O)c2O (configuration not stated) | 0.047 µM | 13 µM |  |
| CNCC1CCCc2cc(O)c(O)cc21 (configuration not stated) | 1.3 µM | 8.7 µM |  |
| NCC(O)c1cc(O)c(O)cc1F (configuration not stated) |  | 0.65 µM |  |
| NCC(O)c1ccc(O)c(O)c1F (configuration not stated) | 1.4 µM | 25 µM |  |
| NCC1CCc2cc(O)c(O)cc21 (configuration not stated) | 0.52 µM | 26 µM |  |
| CCNCC1CCCc2c1ccc(O)c2O (configuration not stated) | 0.2 µM | 7.9 µM | 40 |
| CCN(CC)CC1CCc2c1ccc(O)c2O (configuration not stated) | 0.32 µM | 3.6 µM | 11 |
| CN(C)CC1CCc2cc(O)c(O)cc21 (configuration not stated) | 0.86 µM | 13 µM |  |
| NCC1CCc2c1ccc(O)c2O (configuration not stated) | 0.015 µM | 8.6 µM | 560 |
| CC(C)NCC1CCc2c1ccc(O)c2O (configuration not stated) | 0.66 µM | 4.6 µM | 6.9 |
| CC(C)NCC1CCCc2cc(O)c(O)cc21 (configuration not stated) | 2.5 µM | 14 µM |  |
| CCCN(CCC)CC1CCc2cc(O)c(O)cc21 (configuration not stated) | 0.69 µM | 29 µM |  |
| CCNCC1CCc2c1ccc(O)c2O (configuration not stated) | 0.13 µM | 2.5 µM | 20 |
| CC(C)NCC1CCCc2c1ccc(O)c2O (configuration not stated) | 4.7 µM | 6.6 µM |  |

| SMILES | Ki [1] | Ki [2] | Ratio [3] |
| --- | --- | --- | --- |
| CCCN(CCC)CC1CCCc2cc(O)c(O)cc21 (configuration not stated) | 0.6 µM | 16 µM |  |
| CN(C)CC1Cc2c1ccc(O)c2O (configuration not stated) | 0.021 µM | 3.3 µM | 160 |
| NCC1Cc2c1ccc(O)c2O (configuration not stated) | 0.17 µM | 16 µM | 98 |
| CN(C)CC1CCCc2cc(O)c(O)cc21 (configuration not stated) | 0.7 µM | 13 µM |  |
| CC(C)NCC1CCc2cc(O)c(O)cc21 (configuration not stated) | 3.8 µM | 11 µM |  |
| Brc1c(NC2=NCCN2)ccc2nccnc12 [BRIMONIDINE] |  | 0.74 µM |  |
| NCC1CCCCc2c1ccc(O)c2O (configuration not stated) | 0.88 µM | 27 µM | 30 |
| NCC1Cc2cc(O)c(O)cc21 (configuration not stated) | 0.2 µM | 5 µM |  |
| CCCN(CCC)CC1CCc2c1ccc(O)c2O (configuration not stated) | 0.47 µM | 7.4 µM | 16 |
| CNCC1CCc2c1ccc(O)c2O (configuration not stated) | 0.007 µM | 2 µM | 290 |
| NCC1CCCCc2cc(O)c(O)cc21 (configuration not stated) | 19 µM | 11 µM |  |
| CN(C)CC1CCCc2c1ccc(O)c2O (configuration not stated) | 0.66 µM | 13 µM |  |
| CN(C)CC1CCc2c1ccc(O)c2O (configuration not stated) | 0.025 µM | 6.9 µM | 270 |
| CNCC1CCCc2c1ccc(O)c2O (configuration not stated) | 0.044 µM | 7.9 µM |  |
| CCN(CC)CC1CCCc2c1ccc(O)c2O (configuration not stated) | 0.25 µM | 3.1 µM | 13 |
